Results reported in PMC7350150 (Neoplasia (New York, N.Y.), 2020).
“Also recorded” adds a separate entry of the source. Values belong to the molecule of their own block, whether it stands above or below them.

How the values were obtained:
[1] = QWBA tissue distribution of [14C] pamiparib; format: in vivo, Long-Evans rats; conditions: rats, single oral 5 mg/kg, 24 h post treatment
Human BCRP = Human BCRP (Homo sapiens, UniProt Q9UNQ0); experiment: ATP-dependent uptake activity, BCRP substrate test; format: in vitro ADME; conditions: 0.5 μM to 30 μM; uptake ratio ≥ 2-fold is positive
Human BCRP, sequence (Q9UNQ0 whole entry): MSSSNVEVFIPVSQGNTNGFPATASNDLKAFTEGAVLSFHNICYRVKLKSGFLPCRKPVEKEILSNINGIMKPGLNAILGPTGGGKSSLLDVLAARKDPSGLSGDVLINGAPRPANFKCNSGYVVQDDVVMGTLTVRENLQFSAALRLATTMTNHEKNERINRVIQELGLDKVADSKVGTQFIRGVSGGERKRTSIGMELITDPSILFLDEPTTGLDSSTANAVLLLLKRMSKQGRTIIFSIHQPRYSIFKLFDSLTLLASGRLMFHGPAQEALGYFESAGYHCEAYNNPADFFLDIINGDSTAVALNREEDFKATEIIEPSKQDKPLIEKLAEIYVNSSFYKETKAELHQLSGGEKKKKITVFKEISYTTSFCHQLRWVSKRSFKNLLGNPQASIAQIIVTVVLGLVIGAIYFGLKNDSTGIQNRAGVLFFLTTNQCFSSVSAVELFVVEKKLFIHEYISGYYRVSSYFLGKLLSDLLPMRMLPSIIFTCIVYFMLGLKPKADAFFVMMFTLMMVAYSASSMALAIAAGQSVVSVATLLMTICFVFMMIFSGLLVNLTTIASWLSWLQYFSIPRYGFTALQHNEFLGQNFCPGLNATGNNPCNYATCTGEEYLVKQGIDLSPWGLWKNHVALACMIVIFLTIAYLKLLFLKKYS

[2] = Brain penetration of PARP inhibitors in mice; format: in vivo, male C57 mice; conditions: for Kp: po, AUC1-4h
PK study in dog = format: in vivo
Summary of the method: (§1)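 Healthy animals given a single dose. Mouse: 10 mg/kg p.o. or 1 mg/kg i.v. Rat: 5 mg/kg p.o. or 2 mg/kg i.v. Dog: 2 mg/kg p.o. or 1 mg/kg i.v. Plasma deproteinised with acetonitrile containing internal standard and centrifuged at 14,000 rpm for 8 min. Drug measured by LC–MS/MS. Dosing solutions analysed to confirm the actual dose given.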

[3] = system: intracellular PAR levels in HeLa cells; experiment: Inhibition of H2O2-induced PAR synthesis; format: cell-based; conditions: Homo sapiens, 18 h, read-out: IC50 of intracellular PARP activity
[4] = system: intracellular PARP activity in H2O2-treated GL261 cells; experiment: Inhibition of H2O2-induced PAR synthesis; format: cell-based, murine; conditions: Mus musculus, GL261, read-out: IC50 of intracellular PARP activity
Summary of the method: (§2)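 Cells seeded at 5000/well in DMEM with 10% FBS. After 4 h, test compound added as eight serial dilutions (0.02–200 nM final) in 0.1% DMSO for 18 h. DNA damage induced with 200 μM H₂O₂ at 37 °C for 5 min. Cells fixed in ice-cold methanol at −20 °C and stained overnight at 4 °C with anti-PAR mAb, Alexa 488 secondary and DAPI. Nuclear PAR intensity imaged; IC50 taken from residual activity.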

PK study in healthy mice = format: in vivo, Mouse
Summary of the method: as §1

[5] = system: intracellular PARP activity in H2O2-treated SF-295 cells; experiment: Inhibition of H2O2-induced PAR synthesis; format: cell-based; conditions: Homo sapiens, SF-295, read-out: IC50 of intracellular PARP activity
Summary of the method: as §2

[6] = system: PARylation in MDA-MB-436 xenograft tumors; experiment: PK/PD in MDA-MB-436 xenograft; format: in vivo, mice; conditions: single dose 5.45, first 12 h
[7] = PK/PD in MDA-MB-436 xenograft; format: in vivo, mice; conditions: BALB/c nude, mouse, tumor, oral, 5.45 mg/kg
[8] = system: PARylation in brain tumors, intracranial H209 xenograft; experiment: Brain penetration and PD in intracranial H209 xenograft; format: in vivo, mice; conditions: single dose 3 mg/kg p.o., 4 h after treatment
[9] = system: GL261 syngeneic intracranial glioma; experiment: GL261 syngeneic intracranial glioma model survival; format: in vivo, Mice; conditions: single agent 9 mpk
PK study in rat = format: in vivo
Summary of the method: as §1

P-gp = P-gp (Homo sapiens, UniProt P08183); experiment: P-gp efflux activity in MDCKII-MDR1 cell monolayer; format: in vitro ADME; conditions: 1 µM and 10 µM; ER > 2 and decrease to < 50% with inhibitor suggests substrate
P-gp, sequence (P08183 whole entry): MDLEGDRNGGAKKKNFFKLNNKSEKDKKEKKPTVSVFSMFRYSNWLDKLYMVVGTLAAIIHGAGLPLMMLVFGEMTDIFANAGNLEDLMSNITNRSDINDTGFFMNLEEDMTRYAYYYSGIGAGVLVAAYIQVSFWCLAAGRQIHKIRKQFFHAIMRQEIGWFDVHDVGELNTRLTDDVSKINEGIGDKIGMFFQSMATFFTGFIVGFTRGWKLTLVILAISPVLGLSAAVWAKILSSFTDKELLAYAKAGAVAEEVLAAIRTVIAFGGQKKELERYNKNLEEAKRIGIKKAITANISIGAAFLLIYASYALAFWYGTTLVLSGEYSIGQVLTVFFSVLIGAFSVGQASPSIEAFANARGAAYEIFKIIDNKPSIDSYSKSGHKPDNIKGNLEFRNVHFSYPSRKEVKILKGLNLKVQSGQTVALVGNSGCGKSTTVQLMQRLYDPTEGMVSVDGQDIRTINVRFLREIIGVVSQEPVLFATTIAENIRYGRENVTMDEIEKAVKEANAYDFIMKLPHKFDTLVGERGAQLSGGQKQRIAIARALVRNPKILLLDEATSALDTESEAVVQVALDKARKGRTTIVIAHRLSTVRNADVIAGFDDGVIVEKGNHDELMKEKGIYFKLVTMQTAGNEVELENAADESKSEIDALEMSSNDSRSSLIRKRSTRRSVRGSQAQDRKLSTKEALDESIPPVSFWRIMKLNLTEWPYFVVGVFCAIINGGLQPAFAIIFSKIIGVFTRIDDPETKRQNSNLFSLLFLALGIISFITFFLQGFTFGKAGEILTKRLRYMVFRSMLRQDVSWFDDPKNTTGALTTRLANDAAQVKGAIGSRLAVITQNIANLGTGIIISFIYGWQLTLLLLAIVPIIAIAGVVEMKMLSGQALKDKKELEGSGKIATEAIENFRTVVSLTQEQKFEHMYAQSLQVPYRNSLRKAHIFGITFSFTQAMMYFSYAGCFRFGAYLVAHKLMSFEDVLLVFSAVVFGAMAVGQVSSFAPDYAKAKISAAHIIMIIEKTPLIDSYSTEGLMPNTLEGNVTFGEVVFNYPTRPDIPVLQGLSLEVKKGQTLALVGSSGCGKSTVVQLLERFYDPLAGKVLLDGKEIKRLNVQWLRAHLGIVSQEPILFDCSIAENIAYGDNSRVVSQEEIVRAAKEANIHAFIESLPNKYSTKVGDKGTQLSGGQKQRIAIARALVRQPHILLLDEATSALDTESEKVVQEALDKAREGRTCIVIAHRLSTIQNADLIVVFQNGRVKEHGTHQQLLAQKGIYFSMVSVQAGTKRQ

[10] = system: intracranial H209 xenograft; experiment: Intracranial H209 xenograft survival; format: in vivo, BALB/c nude mice; conditions: pamiparib 3 mg/kg BID day 1–21, 29–49; TMZ 50 mg/kg; combination TMZ 50 mg/kg plus pamiparib 0.75 mg/kg BID
[11] = Brain penetration after intravenous administration, Kpuu; format: in vivo, SD rats; conditions: male, Sprague-Dawley, rat, brain and plasma (unbound), 1 mg/kg
[12] = system: MDA-MB-436 breast cancer xenograft; experiment: MDA-MB-436 breast cancer xenograft efficacy; format: in vivo, BALB/c nude mice; conditions: for tumor relapse at day 89: two months after treatment terminated
Summary of the method: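 MDA-MB-436 cells at 2.5 × 10⁷ cells/mL in 1:1 PBS/Matrigel, implanted subcutaneously in the right front flank of 6–8-week female BALB/c nude mice. At ~130 mm³, mice stratified into six groups of nine. Oral BID dosing for 28 days: vehicle (0.5% methylcellulose), test compound from 1.6 mg/kg, or a comparator PARP inhibitor at 25 or 50 mg/kg. Tumours followed to day 89.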

[13] = system: intracranial H209-TR xenografts; experiment: Intracranial H209-TR xenograft survival; format: in vivo, BALB/c nude mice; conditions: same treatment schedule as intracranial H209
SNB-19 = experiment: Pamiparib and TMZ combination, anti-proliferation; format: cell-based; conditions: Homo sapiens, SNB-19, read-out: EC50 of TMZ single agent
LN-229 = experiment: Pamiparib and TMZ combination, anti-proliferation; format: cell-based; conditions: Homo sapiens, LN-229, read-out: EC50 of TMZ single agent
U251 = experiment: Pamiparib and TMZ combination, anti-proliferation; format: cell-based; conditions: Homo sapiens, U-251, read-out: EC50 of TMZ single agent
SF-539 = experiment: Pamiparib and TMZ combination, anti-proliferation; format: cell-based; conditions: Homo sapiens, SF-539, read-out: EC50 of TMZ single agent
T98G = experiment: Pamiparib and TMZ combination, anti-proliferation; format: cell-based; conditions: Homo sapiens, read-out: EC50 of TMZ single agent
U87-MG = experiment: Pamiparib and TMZ combination, anti-proliferation; format: cell-based; conditions: Homo sapiens, U-87 MG, read-out: EC50 of TMZ single agent
NCI-H2227 = experiment: Pamiparib and TMZ combination, anti-proliferation; format: cell-based; conditions: read-out: EC50 of TMZ single agent
NCI-H1048 = experiment: Pamiparib and TMZ combination, anti-proliferation; format: cell-based; conditions: Homo sapiens, NCI-H1048, read-out: EC50 of TMZ single agent
NCI-H209 = experiment: Pamiparib and TMZ combination, anti-proliferation; format: cell-based; conditions: Homo sapiens, NCI-H209, read-out: EC50 of TMZ single agent
SF-295 = experiment: Pamiparib and TMZ combination, anti-proliferation; format: cell-based; conditions: Homo sapiens, SF-295, read-out: EC50 of TMZ single agent
NCI-H69 = experiment: Pamiparib and TMZ combination, anti-proliferation; format: cell-based; conditions: Homo sapiens, NCI-H69, read-out: EC50 of TMZ single agent
NCI-H2286 = experiment: Pamiparib and TMZ combination, anti-proliferation; format: cell-based; conditions: Homo sapiens, NCI-H2286, read-out: EC50 of TMZ single agent
U-118MG = experiment: Pamiparib and TMZ combination, anti-proliferation; format: cell-based; conditions: Homo sapiens, read-out: EC50 of TMZ single agent
DMS153 = experiment: Pamiparib and TMZ combination, anti-proliferation; format: cell-based; conditions: Homo sapiens, DMS-153, read-out: EC50 of TMZ single agent
NCI-H1436 = experiment: Pamiparib and TMZ combination, anti-proliferation; format: cell-based; conditions: Homo sapiens, NCI-H1436, read-out: EC50 of TMZ single agent
[14] = male, C57, mouse, brain and plasma, Brain/Plasma, single p.o. dose: Pamiparib 10, Talazoparib 3, Olaparib 50, Niraparib 50 mg/kg
[15] = single p.o. dose: Pamiparib 10, Talazoparib 3, Olaparib 50, Niraparib 50 mg/kg
[16] = mouse, plasma, intravenous, 1 mg/kg
[17] = Rat, 5 mg/kg p.o. or 2 mg/kg i.v.

SMILES: C[C@]12CCCN1CC1=NNC(=O)c3cc(F)cc4[nH]c2c1c34 [Pamiparib]
- drug concentration in the brain as share of the detected plasma level [1]: approximately 20%
- BCRP substrate assessment (Human BCRP): not a substrate of P-gp or BCRP
- drug concentration in brain ([2]; maintained for 4 h post treatment): > 100 ng/g
- Kp [2, 14]: 0.18
- AUC1-4h, Brain [2, 15]: 820 ng·h/g
- AUC 0-inf/Dose (PK study in dog; Dog, 2 mg/kg p.o. or 1 mg/kg i.v.): 800 ± 95 ng.h/mL per mg/kg
- half-life (PK study in dog; dog, plasma): 3.6 ± 1.9 h
- Vd (PK study in dog; dog, plasma, intravenous, 1 mg/kg): 2.1 ± 0.2 L/kg
- bioavailability (PK study in dog; dog, plasma, oral): 73 ± 4%
- IC50 [3]: 0.00024 µM
- IC50 [4]: 0.00025 µM
- AUC 0-inf/Dose (PK study in healthy mice; Mouse, 10 mg/kg p.o. or 1 mg/kg i.v.): 552 ± 194 ng.h/mL per mg/kg
- half-life (PK study in healthy mice; mouse, plasma): 3.2 ± 0.5 h
- Vd (PK study in healthy mice; [16]): 5.7 ± 0.5 L/kg
- clearance (PK study in healthy mice; [16]): 29.9 ± 2.4 mL/min/kg
- bioavailability (PK study in healthy mice; mouse, plasma, oral): 99 ± 35%
- IC50 [5]: 0.00017 µM
- intra-tumor concentration [6]: > 0.5 µmol/kg
- concentration at 4 h [7]: ~800 nM
- inhibition of PARylation in brain tumors [8]: complete inhibition of PARylation; also recorded: completely inhibited
- median survival [9]: 21 days
- AUC 0-inf/Dose (PK study in rat; [17]): 694 ± 124 ng.h/mL per mg/kg
- clearance (PK study in rat; [17]): 22.7 ± 2.8 mL/min/kg
- half-life (PK study in rat; rat, plasma): 5.5 ± 0.8 h
- Vd (PK study in rat; rat, plasma, intravenous, 2 mg/kg): 6.9 ± 0.7 L/kg
- bioavailability (PK study in rat; rat, plasma, oral): 94 ± 17%
- P-gp substrate assessment (P-gp): not a substrate of P-gp or BCRP
- median survival [10]: 26.5 days
- Kp [11]: 0.158
- objective responses ([12]; day 29, lowest dose 1.6 mg/kg BID): 100%
- objective responses (PR plus CR) ([12]; day 29, pamiparib oral, BID for 28 days, doses from 1.6 mg/kg): 100%
- tumor relapse at day 89 ([12]; pamiparib lowest dose 1.6 mg/kg): tumor relapse was observed

- AUC1-4h, Brain [2, 15]: 85 ng·h/g
SMILES: Cn1ncnc1[C@H]1c2n[nH]c(=O)c3cc(F)cc(c23)N[C@@H]1c1ccc(F)cc1 [Talazoparib, talazoparib]

- Kp at 1 h ([2]; male, C57, mouse, brain and plasma, oral, Brain/Plasma, concentration, 1 h, single p.o. dose: Pamiparib 10, Talazoparib 3, Olaparib 50, Niraparib 50 mg/kg): 0.06
- Kp at 2 h ([2]; male, C57, mouse, brain and plasma, oral, Brain/Plasma, concentration, 2 h, single p.o. dose: Pamiparib 10, Talazoparib 3, Olaparib 50, Niraparib 50 mg/kg): 0.08
- Kp at 4 h ([2]; male, C57, mouse, brain and plasma, oral, Brain/Plasma, concentration, 4 h, single p.o. dose: Pamiparib 10, Talazoparib 3, Olaparib 50, Niraparib 50 mg/kg): 0.14
- Kp [2, 14]: 0.09
- AUC1-4h, Brain [2, 15]: 1849 ng·h/g
SMILES: NC(=O)c1cccc2cn(-c3ccc([C@@H]4CCCNC4)cc3)nc12 [Niraparib, niraparib]

SMILES: Cn1nnc2c(C(N)=O)ncn2c1=O [TMZ, Temozolomide]
- median survival [13]: 24 days
- EC50 (SNB-19): > 300 µM
- EC50 (LN-229): > 300 µM
- EC50 (U251): 32 µM
- EC50 (SF-539): 80 µM
- EC50 (T98G): > 300 µM
- EC50 (U87-MG): > 300 µM
- EC50 (NCI-H2227): 576 µM
- EC50 (NCI-H1048): 153 µM
- EC50 (NCI-H209): 63 µM
- EC50 (SF-295): > 300 µM
- EC50 (NCI-H69): 15 µM
- EC50 (NCI-H2286): 182 µM
- EC50 (U-118MG): > 300 µM
- median survival [10]: 75 days
- EC50 (DMS153): 60 µM
- EC50 (NCI-H1436): > 300 µM

- AUC1-4h, Brain [2, 15]: 56 ng·h/g
SMILES: O=C(c1cc(Cc2n[nH]c(=O)c3ccccc23)ccc1F)N1CCN(C(=O)C2CC2)CC1 [Olaparib, olaparib, reference compound]
- objective responses ([12]; olaparib high-dose group (50 mg/kg, BID)): 100%
- tumor relapse at day 89 ([12]; olaparib 25 mg/kg BID): tumor relapse was observed
